Measurements from ChEMBL document CHEMBL2176949 (J Med Chem, 2012).

Legend:
[1] = biological target: Neuronal acetylcholine receptor; alpha3/alpha6/beta2/beta3 (Homo sapiens, UniProt P17787+P32297+Q05901+Q15825); experiment: Displacement of [3H]epibatidine from human alpha6/alpha3beta2beta3 nAChR expressed in HEK293T cells
[2] = biological target: T1, Neuronal acetylcholine receptor; alpha4/beta2 (Homo sapiens, UniProt P17787+P43681); experiment: Agonist activity at human alpha4beta2 nAChR expressed in human SH-EP1 cells by whole cell voltage clamp based electrophysiology method relative to 1 mM acetylcholine; assay type: functional
T1 sequence (P17787 whole entry): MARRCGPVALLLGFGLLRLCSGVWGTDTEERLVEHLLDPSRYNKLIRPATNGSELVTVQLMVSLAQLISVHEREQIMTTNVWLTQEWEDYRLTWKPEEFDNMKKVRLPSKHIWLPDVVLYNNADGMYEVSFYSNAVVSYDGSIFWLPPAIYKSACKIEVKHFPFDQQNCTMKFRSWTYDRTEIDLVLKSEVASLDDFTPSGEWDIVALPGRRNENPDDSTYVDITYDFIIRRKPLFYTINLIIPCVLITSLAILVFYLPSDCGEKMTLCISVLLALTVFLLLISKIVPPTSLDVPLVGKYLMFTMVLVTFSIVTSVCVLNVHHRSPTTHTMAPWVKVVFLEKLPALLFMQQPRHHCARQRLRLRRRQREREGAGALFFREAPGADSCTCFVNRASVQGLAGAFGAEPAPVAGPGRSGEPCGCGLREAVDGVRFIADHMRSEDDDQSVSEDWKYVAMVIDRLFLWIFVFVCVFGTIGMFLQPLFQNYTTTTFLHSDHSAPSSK
T1 sequence (P43681 whole entry): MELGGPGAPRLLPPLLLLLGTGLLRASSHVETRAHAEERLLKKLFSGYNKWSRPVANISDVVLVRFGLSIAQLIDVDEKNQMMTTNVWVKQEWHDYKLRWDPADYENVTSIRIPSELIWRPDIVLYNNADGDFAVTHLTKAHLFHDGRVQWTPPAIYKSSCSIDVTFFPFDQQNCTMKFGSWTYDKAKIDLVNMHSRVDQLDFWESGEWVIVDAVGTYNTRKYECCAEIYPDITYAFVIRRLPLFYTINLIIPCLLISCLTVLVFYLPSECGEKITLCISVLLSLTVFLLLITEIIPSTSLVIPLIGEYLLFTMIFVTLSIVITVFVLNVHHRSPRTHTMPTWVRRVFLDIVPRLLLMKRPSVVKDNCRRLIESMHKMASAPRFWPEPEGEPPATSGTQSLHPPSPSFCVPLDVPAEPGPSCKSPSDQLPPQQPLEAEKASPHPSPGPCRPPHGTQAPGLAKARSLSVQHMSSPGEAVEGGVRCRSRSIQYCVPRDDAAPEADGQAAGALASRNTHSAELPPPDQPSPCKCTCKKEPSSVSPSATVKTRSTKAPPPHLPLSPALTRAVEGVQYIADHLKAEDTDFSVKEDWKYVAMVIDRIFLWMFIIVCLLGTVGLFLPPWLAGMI
Summary of the method: (§1)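 Whole-cell voltage clamp at -60 mV, room temperature (22 ± 1 °C), one cell per agonist load, Dynaflow fast application. Agonist applied 1 s for α4β2 and 0.5 s for α7, with 30 s washout. Tris-based pipette solution, pH 7.3. Concentration-response data fitted to the Hill equation, with α4β2 fitted as the sum of two Hill equations. Max % relative to 1 mM ACh.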

[3] = Agonist activity at rat alpha7 nAChR T6'S59 mutant expressed in rat GH4C1 cells by whole cell voltage clamp based electrophysiology method; assay type: functional; settings: GH4-C1
Summary of the method: as §1

[4] = biological target: T2, Neuronal acetylcholine receptor; alpha3/beta4 (Homo sapiens, UniProt P30926+P32297); experiment: Displacement of [3H]epibatidine from human alpha3beta4 nAChR expressed in human SH-SY5Y cells; assay type: cell-based
T2 sequence (P30926 whole entry): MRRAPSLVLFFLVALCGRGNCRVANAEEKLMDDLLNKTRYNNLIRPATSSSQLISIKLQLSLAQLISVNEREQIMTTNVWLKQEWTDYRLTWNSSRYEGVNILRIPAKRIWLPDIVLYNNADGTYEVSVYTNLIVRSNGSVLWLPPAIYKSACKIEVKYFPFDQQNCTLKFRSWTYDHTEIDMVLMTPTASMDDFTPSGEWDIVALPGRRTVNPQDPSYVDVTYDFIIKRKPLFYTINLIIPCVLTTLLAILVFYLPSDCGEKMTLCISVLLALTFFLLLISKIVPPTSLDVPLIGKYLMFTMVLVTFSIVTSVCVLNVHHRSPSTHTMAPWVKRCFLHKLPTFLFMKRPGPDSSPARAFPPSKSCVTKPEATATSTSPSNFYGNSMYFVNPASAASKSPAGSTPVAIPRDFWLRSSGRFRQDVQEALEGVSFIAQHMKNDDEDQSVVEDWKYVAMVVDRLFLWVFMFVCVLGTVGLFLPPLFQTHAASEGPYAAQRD
T2 sequence (P32297 whole entry): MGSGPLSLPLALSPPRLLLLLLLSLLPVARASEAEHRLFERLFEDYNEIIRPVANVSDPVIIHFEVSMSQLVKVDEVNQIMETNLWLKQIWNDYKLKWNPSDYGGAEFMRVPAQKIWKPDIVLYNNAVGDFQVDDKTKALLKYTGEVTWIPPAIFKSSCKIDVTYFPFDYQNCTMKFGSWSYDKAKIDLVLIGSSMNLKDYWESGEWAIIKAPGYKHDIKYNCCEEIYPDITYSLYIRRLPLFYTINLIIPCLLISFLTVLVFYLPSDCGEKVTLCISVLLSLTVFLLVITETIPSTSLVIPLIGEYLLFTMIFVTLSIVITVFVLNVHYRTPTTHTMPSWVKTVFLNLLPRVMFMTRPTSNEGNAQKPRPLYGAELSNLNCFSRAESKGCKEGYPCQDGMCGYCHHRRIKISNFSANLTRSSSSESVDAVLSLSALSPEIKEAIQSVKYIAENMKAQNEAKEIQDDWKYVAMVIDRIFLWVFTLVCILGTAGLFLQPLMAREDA
Summary of the method: (§2)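 Binding to membranes from the cell lines: homogenised in PBS pH 7.4, spun at 40000g for 20 min at 4 °C, then incubated 2 h on ice in PBS with competitor (0.001 nM to 100 μM) and radioligand. Filters washed in ice-cold PBS and counted by scintillation. IC50 from nonlinear regression; Ki by Cheng-Prusoff. Minimum of three assays, ± SEM.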

[5] = Agonist activity at human nAChR alpha6/alpha3beta2beta3 V273S mutant expressed in HEK293T cells by FLIPR; assay type: functional, cell-based; settings: HEK-293T
[6] = biological target: T2, Neuronal acetylcholine receptor; alpha3/beta4; experiment: Agonist activity at human alpha3beta4 nAChR expressed in human SH-SY5Y cells assessed as increase in calcium flux by FLIPR relative to 10 uM nicotine; assay type: functional, cell-based
[7] = biological target: T2, Neuronal acetylcholine receptor; alpha3/beta4; experiment: Agonist activity at human alpha3beta4 nAChR expressed in human SH-SY5Y cells assessed as increase in calcium flux by FLIPR; assay type: functional, cell-based
[8] = biological target: T1, Neuronal acetylcholine receptor; alpha4/beta2; experiment: Agonist activity at human alpha4beta2 nAChR high sensitivity form expressed in human SH-EP1 cells assessed as increase in calcium flux by FLIPR; assay type: functional, cell-based
[9] = biological target: T1, Neuronal acetylcholine receptor; alpha4/beta2; experiment: Agonist activity at human alpha4beta2 nAChR high sensitivity form expressed in human SH-EP1 cells assessed as increase in calcium flux by FLIPR relative to 10 uM nicotine; assay type: functional, cell-based
[10] = biological target: Neuronal acetylcholine receptor subunit alpha-7 (Homo sapiens, UniProt P36544); experiment: Displacement of [3H]epibatidine from human alpha7 nAChR expressed in human HEK/RIC3 cells; assay type: cell-based
Neuronal acetylcholine receptor subunit alpha-7 (Homo sapiens, UniProt P36544), sequence (P36544 whole entry): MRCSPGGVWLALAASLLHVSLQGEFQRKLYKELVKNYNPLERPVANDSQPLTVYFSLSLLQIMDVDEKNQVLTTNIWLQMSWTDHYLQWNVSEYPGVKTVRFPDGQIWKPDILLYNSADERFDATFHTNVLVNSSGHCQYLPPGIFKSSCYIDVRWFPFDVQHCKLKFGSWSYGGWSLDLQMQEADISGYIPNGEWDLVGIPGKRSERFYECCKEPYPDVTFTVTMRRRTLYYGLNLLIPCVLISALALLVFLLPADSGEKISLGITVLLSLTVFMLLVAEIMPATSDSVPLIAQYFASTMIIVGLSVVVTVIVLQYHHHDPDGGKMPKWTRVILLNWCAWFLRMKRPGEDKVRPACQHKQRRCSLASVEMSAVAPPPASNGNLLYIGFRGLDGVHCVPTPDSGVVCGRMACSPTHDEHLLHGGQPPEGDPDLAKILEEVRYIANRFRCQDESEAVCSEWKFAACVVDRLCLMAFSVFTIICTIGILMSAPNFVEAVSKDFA
Summary of the method: as §2

[11] = biological target: T1, Neuronal acetylcholine receptor; alpha4/beta2; experiment: Displacement of [3H]nicotine from human alpha4beta2 nAChR expressed in human SH-EP1 cells; assay type: cell-based
Summary of the method: as §2

[12] = biological target: T1, Neuronal acetylcholine receptor; alpha4/beta2; experiment: Agonist activity at human alpha4beta2 nAChR low sensitivity form expressed in human SH-EP1 cells assessed as increase in calcium flux by FLIPR relative to 10 uM nicotine; assay type: functional, cell-based
[13] = biological target: Nicotinic acetylcholine receptor alpha6/alpha3/beta2/beta3 (Rattus norvegicus, UniProt P04757+P12390+P12391+P43143); experiment: Agonist activity at alpha6/alpha3beta2beta3 nAChR in Sprague-Dawley rat striatal synaptosomes assessed as induction of dopamine release; assay type: functional, subcellular, Brain
[14] = Agonist activity at human nAChR alpha6/alpha3beta2beta3 V273S mutant expressed in HEK293T cells by FLIPR relative to 10 uM nicotine; assay type: functional, HEK-293T
[15] = biological target: T1, Neuronal acetylcholine receptor; alpha4/beta2; experiment: Agonist activity at human alpha4beta2 nAChR expressed in human SH-EP1 cells by whole cell voltage clamp based electrophysiology method; assay type: functional
Summary of the method: as §1

[16] = Agonist activity at rat alpha7 nAChR T6'S59 mutant expressed in rat GH4C1 cells by whole cell voltage clamp based electrophysiology method relative to 1 mM acetylcholine; assay type: functional, GH4-C1
Summary of the method: as §1

[17] = biological target: T1, Neuronal acetylcholine receptor; alpha4/beta2; experiment: Agonist activity at human alpha4beta2 nAChR low sensitivity form expressed in human SH-EP1 cells assessed as increase in calcium flux by FLIPR; assay type: functional, cell-based
[18] = biological target: Nicotinic acetylcholine receptor alpha6/alpha3/beta2/beta3 (Rattus norvegicus) (UniProt P04757+P12390+P12391+P43143); experiment: Agonist activity at alpha6/alpha3beta2beta3 nAChR in Sprague-Dawley rat striatal synaptosomes assessed as induction of dopamine release relative to 10 uM nicotine; assay type: functional, subcellular; settings: Brain
[19] = biological target: T3, Neuronal acetylcholine receptor subunit alpha-7 (Rattus norvegicus, UniProt Q05941); experiment: Binding affinity to rat alpha7 nAChR
T3 sequence (Q05941 whole entry): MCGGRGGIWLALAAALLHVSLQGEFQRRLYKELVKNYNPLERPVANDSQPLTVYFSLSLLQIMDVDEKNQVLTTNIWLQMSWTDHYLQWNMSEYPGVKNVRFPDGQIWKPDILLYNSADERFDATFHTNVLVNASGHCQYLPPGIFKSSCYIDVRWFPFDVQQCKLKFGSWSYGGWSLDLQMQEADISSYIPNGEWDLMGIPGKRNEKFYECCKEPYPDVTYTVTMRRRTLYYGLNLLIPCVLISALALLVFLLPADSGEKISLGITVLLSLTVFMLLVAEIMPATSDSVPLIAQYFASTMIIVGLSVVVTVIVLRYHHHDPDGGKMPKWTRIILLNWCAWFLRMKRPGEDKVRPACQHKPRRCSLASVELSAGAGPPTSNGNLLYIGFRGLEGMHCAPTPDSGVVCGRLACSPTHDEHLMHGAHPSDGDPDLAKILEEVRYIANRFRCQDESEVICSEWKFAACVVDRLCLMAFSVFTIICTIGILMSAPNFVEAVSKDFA

[20] = biological target: Neuronal acetylcholine receptor; alpha4/beta2 (Rattus norvegicus, UniProt P09483+P12390); experiment: Binding affinity to rat alpha4beta2 nAChR
[21] = biological target: Neuronal acetylcholine receptor subunit alpha-7 (Mus musculus, UniProt P49582)
Neuronal acetylcholine receptor subunit alpha-7 (Mus musculus, UniProt P49582), sequence (P49582 whole entry): as the sequence (Q05941 whole entry) above, with G4R, A424T counted along it

Homo sapiens [22] = species: Homo sapiens; experiment: Ratio of EC50 for human nAChR alpha6/alpha3beta2beta3 V273S mutant to Ki for human alpha6/alpha3beta2beta3 nAChR
Homo sapiens [23] = species: Homo sapiens; experiment: Selectivity index, ratio of Ki for human alpha3beta4 nAChR to Ki for human alpha4beta2 nAChR
[24] = biological target: T3, Neuronal acetylcholine receptor subunit alpha-7; experiment: Binding affinity to rat alpha7 nAChR expressed in Xenopus laevis oocytes; assay type: cell-based, Oocyte
[25] = biological target: T3, Neuronal acetylcholine receptor subunit alpha-7; experiment: Agonist activity at rat alpha7 nAChR expressed in Xenopus laevis oocytes by two-electrode voltage clamp assay; assay type: functional, cell-based, Oocyte

Neuronal acetylcholine receptor; alpha3/alpha6/beta2/beta3, sequence (P17787 whole entry): as the sequence (P17787 whole entry) above
Neuronal acetylcholine receptor; alpha3/alpha6/beta2/beta3, sequence (P32297 whole entry): as the sequence (P32297 whole entry) above
Neuronal acetylcholine receptor; alpha3/alpha6/beta2/beta3, sequence (Q15825 whole entry): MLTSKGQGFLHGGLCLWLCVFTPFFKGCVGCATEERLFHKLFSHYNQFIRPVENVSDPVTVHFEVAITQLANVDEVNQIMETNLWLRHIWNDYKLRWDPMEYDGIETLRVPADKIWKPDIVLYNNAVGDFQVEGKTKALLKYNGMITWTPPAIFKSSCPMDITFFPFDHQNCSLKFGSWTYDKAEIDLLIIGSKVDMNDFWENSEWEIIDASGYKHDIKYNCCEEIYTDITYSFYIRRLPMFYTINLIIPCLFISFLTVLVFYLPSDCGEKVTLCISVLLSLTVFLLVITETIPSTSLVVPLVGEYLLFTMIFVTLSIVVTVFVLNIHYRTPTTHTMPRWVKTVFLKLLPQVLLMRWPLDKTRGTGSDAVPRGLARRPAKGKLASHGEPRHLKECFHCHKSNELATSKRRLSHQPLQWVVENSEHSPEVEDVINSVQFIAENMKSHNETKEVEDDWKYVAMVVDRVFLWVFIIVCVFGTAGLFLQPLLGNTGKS
Neuronal acetylcholine receptor; alpha3/alpha6/beta2/beta3, sequence (Q05901 whole entry): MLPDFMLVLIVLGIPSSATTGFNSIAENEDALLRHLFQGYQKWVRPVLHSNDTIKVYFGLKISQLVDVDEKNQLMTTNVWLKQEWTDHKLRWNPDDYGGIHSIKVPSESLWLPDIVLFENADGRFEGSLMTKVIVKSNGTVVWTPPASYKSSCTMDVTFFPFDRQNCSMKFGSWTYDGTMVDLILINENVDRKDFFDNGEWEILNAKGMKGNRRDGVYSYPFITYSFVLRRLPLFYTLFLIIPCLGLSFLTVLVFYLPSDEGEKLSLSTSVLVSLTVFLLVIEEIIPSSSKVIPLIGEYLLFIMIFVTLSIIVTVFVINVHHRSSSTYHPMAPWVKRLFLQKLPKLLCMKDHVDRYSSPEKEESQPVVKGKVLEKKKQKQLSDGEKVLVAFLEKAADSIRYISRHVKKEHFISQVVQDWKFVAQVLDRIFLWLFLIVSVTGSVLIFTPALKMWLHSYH

C1=C(c2cncc(Oc3ccccc3)c2)CC2CNCC1C2 (stereo not given)
Ki [1]: 4.8 nM | %max [2]: 9% | EC50 [3]: 350 nM | Ki [4]: 1.9 nM | EC50 [5]: > 10000 nM | %max [6]: 101% | EC50 [7]: 23 nM | EC50 [8]: 62 nM | %max [9]: 52% | Ki [10]: 22 nM | Ki [11]: 0.7 nM | %max [12]: 30% | EC50 [13]: 718 nM | %max [14]: 0% | EC50 [15]: 590 nM | %max [16]: 31% | EC50 [17]: 654 nM | %max [18]: 57%

O=c1cccc2n1C[C@@H]1CNC[C@H]2C1 [CYTISINICLINE]
Ki [19]: 8000 nM | Ki [20]: 1 nM

CN1C[C@@H]2C=C(c3cccnc3)C[C@@H](C2)C1
Ki [1]: 320 nM | %max [2]: 18% | EC50 [3]: 6000 nM | Ki [4]: 1800 nM | EC50 [5]: > 10000 nM | %max [6]: 25% | EC50 [7]: > 10000 nM | EC50 [8]: 6660 nM | %max [9]: 53% | Ki [10]: 70 nM | Ki [11]: 9.4 nM | %max [12]: 17% | EC50 [13]: 855 nM | %max [14]: 9% | EC50 [15]: 3100 nM | %max [16]: 87% | EC50 [17]: > 10000 nM | %max [18]: 13%

CN1C[C@H]2C=C(c3cccnc3)C[C@H](C2)C1
Ki [1]: 300 nM | %max [2]: 19% | EC50 [3]: 3800 nM | Ki [4]: 534 nM | EC50 [5]: > 10000 nM | %max [6]: 31% | EC50 [7]: 7530 nM | EC50 [8]: > 10000 nM | %max [9]: 19% | Ki [10]: 74 nM | Ki [11]: 2.1 nM | %max [12]: 11% | EC50 [13]: > 10000 nM | %max [14]: 7% | EC50 [15]: 3500 nM | %max [16]: 100% | EC50 [17]: 7660 nM | %max [18]: 27%

CC(C)Oc1cncc(C2=CC3CC(C2)CN(C)C3)c1 (stereo not given)
Ki [1]: 690 nM | %max [2]: 10% | EC50 [3]: 21300 nM | Ki [4]: 1730 nM | EC50 [5]: > 10000 nM | %max [6]: 15% | EC50 [7]: > 10000 nM | EC50 [8]: > 10000 nM | %max [9]: 1% | Ki [10]: > 10000 nM | Ki [11]: 2.2 nM | %max [12]: 3.3% | EC50 [13]: 879 nM | %max [14]: 0.2% | EC50 [15]: 3500 nM | %max [16]: 60% | EC50 [17]: > 10000 nM | %max [18]: 63%

CN1CCC[C@H]1c1cccnc1 [NICOTINE]
Ki [21]: 244 nM

C1=C(c2cccnc2)C[C@H]2CNC[C@@H]1C2
Ki [1]: 0.95 nM | %max [2]: 40% | EC50 [3]: 30 nM | Ki [4]: 4 nM | EC50 [5]: 14 nM | %max [6]: 142% | EC50 [7]: 37 nM | EC50 [8]: 2.3 nM | %max [9]: 114% | Ki [10]: 1.2 nM | Ratio (Homo sapiens [22]): 15 | Ki [11]: 0.2 nM | %max [12]: 129% | EC50 [13]: 0.95 nM | %max [14]: 110% | EC50 [15]: 100 nM | %max [16]: 20% | EC50 [17]: 12 nM | Ratio Ki (Homo sapiens [23]): 20 | %max [18]: 73%

CC(C)Oc1cncc(C2=CC3CNCC(C2)C3)c1 (stereo not given)
Ki [1]: 2.6 nM | %max [2]: 11% | EC50 [3]: 2800 nM | Ki [4]: 4.8 nM | EC50 [5]: > 10000 nM | %max [6]: 160% | EC50 [7]: 69 nM | EC50 [8]: 164 nM | %max [9]: 75% | Ki [10]: 105 nM | Ki [11]: 0.26 nM | %max [12]: 54% | EC50 [13]: 1090 nM | %max [14]: 3% | EC50 [15]: 1400 nM | %max [16]: 92% | EC50 [17]: 562 nM | %max [18]: 86%

C1=C(c2cccnc2)C[C@@H]2CNC[C@H]1C2
Ki [1]: 1 nM | %max [2]: 32% | EC50 [3]: 20 nM | Ki [4]: 23 nM | EC50 [5]: 15 nM | %max [6]: 139% | EC50 [7]: 73 nM | EC50 [8]: 2.3 nM | %max [9]: 111% | Ki [10]: 1.3 nM | Ratio (Homo sapiens [22]): 15 | Ki [11]: 0.1 nM | %max [12]: 131% | EC50 [13]: 1.4 nM | %max [14]: 82% | EC50 [15]: 50 nM | %max [16]: 28% | EC50 [17]: 35 nM | Ratio Ki (Homo sapiens [23]): 230 | %max [18]: 49%

c1cnc2cc3c(cc2n1)[C@@H]1CNC[C@H]3C1 [VARENICLINE]
Ki [24]: 300 nM | EC50 [25]: 18000 nM
